Laboratory results reported in ChEMBL document CHEMBL1122082, “Alkaline phosphatase inhibition by a series of pyrido[2,1-b]quinazolines: A possible relationship with cromolyn-like antiallergy activity” (J Med Chem, 1982).
Active and inactive are the calls of the source. The calls are words filed in the database; no cut-off is given here.

species on record: Rattus norvegicus; assay: Dose required for 50% inhibition of rat passive cutaneous anaphylaxis model; type: functional; details: not given
Summary of the method: (§1)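 Antiserum dilutions were injected intradermally on the back. 48 h later rats got an i.v. challenge of 1 mg ovalbumin with 0.25% Evans blue in 1 mL saline, with compound dissolved in it, using slight-excess NaHCO3 if needed.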

Compound | ED50
COc1ccc2nc3ccc(C(=O)O)cn3c(=O)c2c1 | 0.05 mg/kg
Cc1ccc2nc3ccc(C(=O)O)cn3c(=O)c2c1 | 0.05 mg/kg
COc1cc2nc3ccc(C(=O)O)cn3c(=O)c2cc1OC | 0.05 mg/kg
COc1ccc2nc3ccc(-c4nn[nH]n4)cn3c(=O)c2c1 | 0.03 mg/kg
COc1ccc2c(=O)n3cc(-c4nn[nH]n4)ccc3nc2c1 | 0.5 mg/kg
O=C(O)c1ccc2nc3ccccc3c(=O)n2c1 | 0.5 mg/kg
O=C(O)c1ccc2nc3ccc(O)cc3c(=O)n2c1 | 0.05 mg/kg
O=C(O)c1ccc2nc3cc4ccccc4cc3c(=O)n2c1 | 0.1 mg/kg

test system: Rattus norvegicus; assay: Percent inhibition of rat passive cutaneous anaphylaxis model after intravenous administration of the 0.5 mg/kg; type: functional; details: not given; summary of the method: as §1

Compound | inhibition in vivo at 0.5 mg/kg
O=c1c2ccccc2nc2ccc(-c3nn[nH]n3)cn12 | 68%
O=C(O)c1ccn2c(=O)c3ccccc3nc2c1 | 26%
COc1cc2nc3ccc(-c4nn[nH]n4)cn3c(=O)c2cc1OC | 100%
Cc1ccc2nc3ccc(-c4nn[nH]n4)cn3c(=O)c2c1 | 100%
O=c1c2cc3ccccc3cc2nc2ccc(-c3nn[nH]n3)cn12 | 100%

test system: Rattus norvegicus; assay: Percent inhibition of rat passive cutaneous anaphylaxis model after intravenous administration of the 0.5 mg/kg; IA is Inactive; type: functional, organism-based; design: dose 0.5 mg/kg; details: at 0.5 mg/kg; summary of the method: as §1

Compound | inhibition
O=C(O)c1cccn2c(=O)c3cc4ccccc4cc3nc12 | inactive
O=C(O)c1ccc2nccc(=O)n2c1 | inactive
O=C(O)C1=CN2CC3=C(CCCC3)N=C2C=C1 | inactive
O=C(O)c1cccn2c(=O)c3ccccc3nc12 | inactive
